ChEMBL document CHEMBL1811853, “Design and evaluation of 3-aminopyrazolopyridinone kinase inhibitors inspired by the natural product indirubin” (Bioorg Med Chem, 2011)
Converted amounts (≈) assume the structure as drawn.

Experiments:
[1] = target: Mitogen-activated protein kinase 14 (Homo sapiens, UniProt Q16539); test: Inhibition of p38alpha at 30 uM by microfluidic mobility shift assay
Outline: (§1)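 Single-concentration screen, singlicate, 30 uM final (diluted from 1 mM DMSO solutions), fluorescently tagged peptide substrate appropriate to each kinase, ATP at apparent Km for each protein. Phosphorylated and unphosphorylated peptides separated electrophoretically; conversion is the phosphorylated peak area over the sum of both peaks. No-inhibitor and no-ATP controls; H89 reference on each plate.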

[2] = target: Tyrosine-protein kinase Lyn (Homo sapiens, UniProt P07948); test: Inhibition of LYN at 30 uM by microfluidic mobility shift assay; outline: as §1
Chain of Tyrosine-protein kinase Lyn (P07948 2-512 limits assumed): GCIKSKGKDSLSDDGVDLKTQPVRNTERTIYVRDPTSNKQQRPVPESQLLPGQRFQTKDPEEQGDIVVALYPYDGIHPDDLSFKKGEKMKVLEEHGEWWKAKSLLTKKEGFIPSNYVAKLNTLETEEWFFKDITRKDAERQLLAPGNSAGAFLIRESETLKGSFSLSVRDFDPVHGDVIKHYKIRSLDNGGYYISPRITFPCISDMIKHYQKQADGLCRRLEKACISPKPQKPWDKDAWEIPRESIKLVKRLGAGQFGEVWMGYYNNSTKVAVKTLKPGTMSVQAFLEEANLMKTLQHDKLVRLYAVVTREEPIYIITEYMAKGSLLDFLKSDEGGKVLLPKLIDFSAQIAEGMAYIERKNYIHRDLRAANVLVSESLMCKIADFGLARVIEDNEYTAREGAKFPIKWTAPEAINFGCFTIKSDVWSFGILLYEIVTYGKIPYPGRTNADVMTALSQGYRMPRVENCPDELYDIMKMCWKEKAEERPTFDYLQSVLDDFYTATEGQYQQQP

[3] = target: Mitogen-activated protein kinase 3 (Homo sapiens) (UniProt P27361); test: Inhibition of ERK1 at 30 uM by microfluidic mobility shift assay; outline: as §1
Chain of Mitogen-activated protein kinase 3 (Homo sapiens) (P27361 whole entry): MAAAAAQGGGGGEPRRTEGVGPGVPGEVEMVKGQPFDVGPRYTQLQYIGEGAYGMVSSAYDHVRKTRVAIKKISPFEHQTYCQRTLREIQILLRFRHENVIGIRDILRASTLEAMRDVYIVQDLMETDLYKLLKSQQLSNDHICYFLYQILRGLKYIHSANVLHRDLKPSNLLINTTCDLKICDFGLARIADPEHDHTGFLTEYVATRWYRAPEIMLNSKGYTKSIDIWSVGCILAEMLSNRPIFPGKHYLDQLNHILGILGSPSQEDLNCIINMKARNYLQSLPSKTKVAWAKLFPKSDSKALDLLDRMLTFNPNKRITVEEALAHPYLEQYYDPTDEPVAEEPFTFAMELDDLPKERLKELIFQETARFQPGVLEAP

[4] = target: Insulin receptor (Homo sapiens) (UniProt P06213); test: Inhibition of INSR at 30 uM by microfluidic mobility shift assay; outline: as §1
[5] = Aqueous solubility of the compound by HPLC analysis; type: physicochemical; settings: water
Outline: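 Solubility determined by HPLC measurement of the concentration in saturated aqueous solutions of the compounds.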

[6] = target: T1, Aurora kinase A (Homo sapiens) (UniProt O14965); test: Inhibition of AurA at 30 uM by microfluidic mobility shift assay; outline: as §1
T1 sequence (whole entry): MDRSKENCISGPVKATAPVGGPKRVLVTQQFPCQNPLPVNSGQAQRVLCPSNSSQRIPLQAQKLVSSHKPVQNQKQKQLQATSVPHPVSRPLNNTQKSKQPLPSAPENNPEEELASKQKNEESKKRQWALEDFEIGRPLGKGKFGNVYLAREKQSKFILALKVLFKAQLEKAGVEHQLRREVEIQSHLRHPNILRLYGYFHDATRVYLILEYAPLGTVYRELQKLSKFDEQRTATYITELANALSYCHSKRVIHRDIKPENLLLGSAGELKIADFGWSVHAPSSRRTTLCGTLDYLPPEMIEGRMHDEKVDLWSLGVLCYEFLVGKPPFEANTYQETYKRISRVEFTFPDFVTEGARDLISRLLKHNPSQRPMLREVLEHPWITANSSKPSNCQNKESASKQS

[7] = target: Ribosomal protein S6 kinase alpha-1 (Homo sapiens) (UniProt Q15418); test: Inhibition of RSK1 at 30 uM by microfluidic mobility shift assay; outline: as §1
[8] = target: RAC-beta serine/threonine-protein kinase (Homo sapiens) (UniProt P31751); test: Inhibition of AKT2 at 30 uM by microfluidic mobility shift assay; outline: as §1
Chain of RAC-beta serine/threonine-protein kinase (Homo sapiens) (P31751 whole entry): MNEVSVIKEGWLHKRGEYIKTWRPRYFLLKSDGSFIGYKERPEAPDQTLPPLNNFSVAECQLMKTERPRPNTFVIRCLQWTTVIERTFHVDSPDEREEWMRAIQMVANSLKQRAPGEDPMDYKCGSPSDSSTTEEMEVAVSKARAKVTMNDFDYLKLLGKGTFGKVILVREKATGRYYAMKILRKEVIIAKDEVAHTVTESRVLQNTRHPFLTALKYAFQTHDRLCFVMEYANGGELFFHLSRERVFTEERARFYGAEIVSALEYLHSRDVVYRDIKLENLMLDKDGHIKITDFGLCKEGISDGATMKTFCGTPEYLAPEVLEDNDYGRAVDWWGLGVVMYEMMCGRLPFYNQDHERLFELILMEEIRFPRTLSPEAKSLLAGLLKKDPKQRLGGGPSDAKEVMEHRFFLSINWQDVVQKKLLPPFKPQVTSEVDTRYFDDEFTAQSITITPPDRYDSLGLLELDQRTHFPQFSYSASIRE

[9] = target: RAC-alpha serine/threonine-protein kinase (Homo sapiens) (UniProt P31749); test: Inhibition of AKT1 at 30 uM by microfluidic mobility shift assay; outline: as §1
Chain of RAC-alpha serine/threonine-protein kinase (Homo sapiens) (P31749 whole entry): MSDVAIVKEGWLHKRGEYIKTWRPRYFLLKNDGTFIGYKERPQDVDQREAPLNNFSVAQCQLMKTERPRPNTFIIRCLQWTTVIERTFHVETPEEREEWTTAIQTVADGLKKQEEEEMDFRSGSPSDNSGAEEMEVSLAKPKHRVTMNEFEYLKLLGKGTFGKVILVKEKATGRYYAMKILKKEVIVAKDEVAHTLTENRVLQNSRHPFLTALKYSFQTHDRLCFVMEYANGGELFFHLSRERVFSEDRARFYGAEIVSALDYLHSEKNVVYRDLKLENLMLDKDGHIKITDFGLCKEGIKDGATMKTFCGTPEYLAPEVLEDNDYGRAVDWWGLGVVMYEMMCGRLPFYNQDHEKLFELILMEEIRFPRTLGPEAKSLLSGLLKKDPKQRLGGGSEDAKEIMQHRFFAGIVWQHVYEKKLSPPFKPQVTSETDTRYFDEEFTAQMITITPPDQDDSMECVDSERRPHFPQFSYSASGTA

[10] = target: Mitogen-activated protein kinase 1 (Homo sapiens) (UniProt P28482); test: Inhibition of ERK2 at 30 uM by microfluidic mobility shift assay; outline: as §1
[11] = Inhibition of PKA at 30 uM by microfluidic mobility shift assay; outline: as §1
[12] = target: Ribosomal protein S6 kinase alpha-5 (Homo sapiens) (UniProt O75582); test: Inhibition of MSK1 at 30 uM by microfluidic mobility shift assay; outline: as §1
[13] = target: Tyrosine-protein kinase Lck (Homo sapiens, UniProt P06239); test: Inhibition of LCK at 30 uM by microfluidic mobility shift assay; outline: as §1
[14] = target: Tyrosine-protein kinase ABL1 (Homo sapiens, UniProt P00519); test: Inhibition of ABL at 30 uM by microfluidic mobility shift assay; outline: as §1
Chain of Tyrosine-protein kinase ABL1 (P00519 whole entry): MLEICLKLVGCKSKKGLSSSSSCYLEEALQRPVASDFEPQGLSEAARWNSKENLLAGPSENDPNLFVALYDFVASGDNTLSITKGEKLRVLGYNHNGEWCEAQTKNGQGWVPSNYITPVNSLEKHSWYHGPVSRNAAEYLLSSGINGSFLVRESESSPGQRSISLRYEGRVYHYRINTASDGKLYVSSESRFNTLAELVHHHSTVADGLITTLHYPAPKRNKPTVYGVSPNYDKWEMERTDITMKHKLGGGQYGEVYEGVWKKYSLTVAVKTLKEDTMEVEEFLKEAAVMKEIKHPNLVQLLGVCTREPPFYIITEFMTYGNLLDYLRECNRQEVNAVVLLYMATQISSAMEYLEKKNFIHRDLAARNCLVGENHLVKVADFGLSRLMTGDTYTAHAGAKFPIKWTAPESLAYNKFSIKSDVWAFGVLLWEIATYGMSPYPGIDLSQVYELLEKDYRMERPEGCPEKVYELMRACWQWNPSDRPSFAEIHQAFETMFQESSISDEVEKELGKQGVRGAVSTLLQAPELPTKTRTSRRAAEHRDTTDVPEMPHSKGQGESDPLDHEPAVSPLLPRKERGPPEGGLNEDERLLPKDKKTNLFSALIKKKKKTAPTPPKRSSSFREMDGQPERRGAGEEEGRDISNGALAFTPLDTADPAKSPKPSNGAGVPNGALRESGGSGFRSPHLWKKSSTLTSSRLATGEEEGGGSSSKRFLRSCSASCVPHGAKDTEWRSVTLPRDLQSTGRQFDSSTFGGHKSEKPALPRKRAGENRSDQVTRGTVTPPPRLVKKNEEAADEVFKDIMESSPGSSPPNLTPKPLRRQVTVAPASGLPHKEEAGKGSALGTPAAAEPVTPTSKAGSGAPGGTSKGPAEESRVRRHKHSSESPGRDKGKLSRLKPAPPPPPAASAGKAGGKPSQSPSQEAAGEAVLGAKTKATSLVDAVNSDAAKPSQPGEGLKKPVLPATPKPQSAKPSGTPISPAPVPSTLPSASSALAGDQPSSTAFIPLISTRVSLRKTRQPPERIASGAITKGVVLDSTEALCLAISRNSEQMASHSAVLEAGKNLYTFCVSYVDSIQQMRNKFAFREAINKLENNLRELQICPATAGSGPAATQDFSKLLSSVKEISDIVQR

[15] = target: Serine/threonine-protein kinase Chk2 (Homo sapiens, UniProt O96017); test: Inhibition of CHK2 at 30 uM by microfluidic mobility shift assay; outline: as §1
Chain of Serine/threonine-protein kinase Chk2 (O96017 whole entry): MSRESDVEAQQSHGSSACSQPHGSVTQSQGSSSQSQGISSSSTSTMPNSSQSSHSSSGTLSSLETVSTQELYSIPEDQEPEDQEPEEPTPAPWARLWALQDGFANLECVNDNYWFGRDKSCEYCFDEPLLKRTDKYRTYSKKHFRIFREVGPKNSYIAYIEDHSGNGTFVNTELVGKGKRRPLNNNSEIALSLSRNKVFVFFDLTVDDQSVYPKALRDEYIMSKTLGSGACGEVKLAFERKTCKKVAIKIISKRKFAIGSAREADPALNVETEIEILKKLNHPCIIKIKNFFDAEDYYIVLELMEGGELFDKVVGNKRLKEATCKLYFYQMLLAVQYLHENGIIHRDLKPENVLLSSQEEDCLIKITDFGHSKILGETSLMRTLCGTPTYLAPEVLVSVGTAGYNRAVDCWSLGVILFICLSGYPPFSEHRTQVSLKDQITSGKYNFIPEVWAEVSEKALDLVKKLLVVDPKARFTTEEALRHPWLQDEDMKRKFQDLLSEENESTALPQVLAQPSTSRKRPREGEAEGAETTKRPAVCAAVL

[16] = target: Proto-oncogene tyrosine-protein kinase Src (Homo sapiens, UniProt P12931); test: Inhibition of SRC at 30 uM by microfluidic mobility shift assay; outline: as §1
[17] = target: T2, Serine/threonine-protein kinase Chk1 (Homo sapiens) (UniProt O14757); test: Inhibition of CHK1 at 30 uM by microfluidic mobility shift assay; outline: as §1
T2 sequence (whole entry): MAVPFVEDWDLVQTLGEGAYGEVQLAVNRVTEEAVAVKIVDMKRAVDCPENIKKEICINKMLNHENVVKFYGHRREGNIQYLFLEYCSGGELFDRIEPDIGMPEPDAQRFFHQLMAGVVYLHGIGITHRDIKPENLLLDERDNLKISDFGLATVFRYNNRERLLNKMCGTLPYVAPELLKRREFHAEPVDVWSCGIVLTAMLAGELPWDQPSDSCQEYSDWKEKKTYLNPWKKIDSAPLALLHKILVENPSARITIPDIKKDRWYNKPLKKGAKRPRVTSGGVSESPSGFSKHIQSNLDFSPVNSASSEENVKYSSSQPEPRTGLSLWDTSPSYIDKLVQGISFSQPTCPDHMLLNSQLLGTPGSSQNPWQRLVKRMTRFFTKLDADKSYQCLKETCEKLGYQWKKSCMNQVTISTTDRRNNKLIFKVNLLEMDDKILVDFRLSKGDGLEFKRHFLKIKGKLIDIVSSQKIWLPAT

[18] = target: Tyrosine-protein kinase Fyn (Homo sapiens, UniProt P06241); test: Inhibition of FYN at 30 uM by microfluidic mobility shift assay; outline: as §1
[19] = target: T3, Serine/threonine-protein kinase D2 (Homo sapiens) (UniProt Q9BZL6); test: Inhibition of PKD2 at 30 uM by microfluidic mobility shift assay; outline: as §1
T3 sequence (whole entry): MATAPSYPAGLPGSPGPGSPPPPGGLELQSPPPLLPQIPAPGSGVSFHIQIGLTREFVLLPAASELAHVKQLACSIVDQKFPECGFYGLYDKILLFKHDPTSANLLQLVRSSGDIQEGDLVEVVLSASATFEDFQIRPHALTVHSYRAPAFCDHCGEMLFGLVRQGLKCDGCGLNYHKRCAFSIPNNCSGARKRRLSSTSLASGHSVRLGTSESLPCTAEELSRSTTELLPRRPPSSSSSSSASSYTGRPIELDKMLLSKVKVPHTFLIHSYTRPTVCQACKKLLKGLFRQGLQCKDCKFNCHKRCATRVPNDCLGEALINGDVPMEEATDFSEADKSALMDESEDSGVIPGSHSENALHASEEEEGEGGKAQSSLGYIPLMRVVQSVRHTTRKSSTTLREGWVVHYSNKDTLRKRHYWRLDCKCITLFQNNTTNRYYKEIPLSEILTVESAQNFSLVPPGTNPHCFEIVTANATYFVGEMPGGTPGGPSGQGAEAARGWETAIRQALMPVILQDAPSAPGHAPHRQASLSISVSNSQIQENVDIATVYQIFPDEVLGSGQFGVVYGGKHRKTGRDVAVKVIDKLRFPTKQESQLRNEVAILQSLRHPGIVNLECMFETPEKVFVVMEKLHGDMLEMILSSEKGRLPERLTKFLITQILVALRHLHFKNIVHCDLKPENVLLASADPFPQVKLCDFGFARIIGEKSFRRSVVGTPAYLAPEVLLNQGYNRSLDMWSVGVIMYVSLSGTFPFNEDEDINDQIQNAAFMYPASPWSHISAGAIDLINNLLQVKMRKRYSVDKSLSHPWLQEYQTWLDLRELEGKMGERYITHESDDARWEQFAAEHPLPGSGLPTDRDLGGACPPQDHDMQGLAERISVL

[20] = target: MAP kinase-activated protein kinase 2 (Homo sapiens, UniProt P49137); test: Inhibition of MAPKAPK2 at 30 uM by microfluidic mobility shift assay; outline: as §1
Chain of MAP kinase-activated protein kinase 2 (P49137 whole entry, looked up): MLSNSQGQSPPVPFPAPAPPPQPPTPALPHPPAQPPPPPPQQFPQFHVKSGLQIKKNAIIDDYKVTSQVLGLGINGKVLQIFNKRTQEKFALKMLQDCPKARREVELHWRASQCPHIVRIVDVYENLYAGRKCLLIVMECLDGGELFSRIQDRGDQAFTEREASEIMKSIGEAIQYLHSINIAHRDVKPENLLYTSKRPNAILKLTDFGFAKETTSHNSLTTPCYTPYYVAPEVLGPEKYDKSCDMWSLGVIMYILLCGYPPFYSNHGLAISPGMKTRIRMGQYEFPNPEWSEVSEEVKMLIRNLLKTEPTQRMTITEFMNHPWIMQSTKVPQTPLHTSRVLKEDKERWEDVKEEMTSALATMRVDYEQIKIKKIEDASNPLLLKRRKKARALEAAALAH

[21] = target: T4, MAP kinase-activated protein kinase 5 (Homo sapiens) (UniProt Q8IW41); test: Inhibition of PRAK1 at 30 uM by microfluidic mobility shift assay; outline: as §1
T4 sequence (whole entry): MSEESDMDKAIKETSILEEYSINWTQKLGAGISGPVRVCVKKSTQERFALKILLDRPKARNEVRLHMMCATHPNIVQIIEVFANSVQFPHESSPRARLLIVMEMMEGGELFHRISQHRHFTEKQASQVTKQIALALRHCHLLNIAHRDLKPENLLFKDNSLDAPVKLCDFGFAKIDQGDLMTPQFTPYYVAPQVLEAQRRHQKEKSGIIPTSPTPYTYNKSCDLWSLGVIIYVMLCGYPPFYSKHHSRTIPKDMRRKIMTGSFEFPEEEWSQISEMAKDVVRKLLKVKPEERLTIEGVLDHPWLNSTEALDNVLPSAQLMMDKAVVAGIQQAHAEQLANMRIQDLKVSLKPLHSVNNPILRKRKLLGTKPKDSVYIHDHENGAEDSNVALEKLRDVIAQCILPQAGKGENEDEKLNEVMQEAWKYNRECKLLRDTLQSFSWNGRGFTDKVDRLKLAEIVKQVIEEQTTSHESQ

[22] = target: Glycogen synthase kinase-3 beta (Homo sapiens) (UniProt P49841); test: Inhibition of GSK3B at 30 uM by microfluidic mobility shift assay; outline: as §1
Chain of Glycogen synthase kinase-3 beta (Homo sapiens) (P49841 whole entry, looked up): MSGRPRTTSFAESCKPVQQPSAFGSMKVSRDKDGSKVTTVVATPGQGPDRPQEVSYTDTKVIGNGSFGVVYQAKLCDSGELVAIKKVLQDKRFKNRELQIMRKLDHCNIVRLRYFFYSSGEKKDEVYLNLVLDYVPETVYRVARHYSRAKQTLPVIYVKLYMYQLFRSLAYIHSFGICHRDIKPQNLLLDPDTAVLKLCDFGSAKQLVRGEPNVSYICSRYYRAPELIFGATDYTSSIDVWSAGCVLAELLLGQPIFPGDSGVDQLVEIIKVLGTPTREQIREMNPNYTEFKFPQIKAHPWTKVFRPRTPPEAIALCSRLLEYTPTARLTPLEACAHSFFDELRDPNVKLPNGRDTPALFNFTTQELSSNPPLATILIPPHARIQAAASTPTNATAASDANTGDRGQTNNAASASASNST

[23] = target: T5, Protein kinase C zeta type (Homo sapiens) (UniProt Q05513); test: Inhibition of PKCz at 30 uM by microfluidic mobility shift assay; outline: as §1
T5 sequence (whole entry): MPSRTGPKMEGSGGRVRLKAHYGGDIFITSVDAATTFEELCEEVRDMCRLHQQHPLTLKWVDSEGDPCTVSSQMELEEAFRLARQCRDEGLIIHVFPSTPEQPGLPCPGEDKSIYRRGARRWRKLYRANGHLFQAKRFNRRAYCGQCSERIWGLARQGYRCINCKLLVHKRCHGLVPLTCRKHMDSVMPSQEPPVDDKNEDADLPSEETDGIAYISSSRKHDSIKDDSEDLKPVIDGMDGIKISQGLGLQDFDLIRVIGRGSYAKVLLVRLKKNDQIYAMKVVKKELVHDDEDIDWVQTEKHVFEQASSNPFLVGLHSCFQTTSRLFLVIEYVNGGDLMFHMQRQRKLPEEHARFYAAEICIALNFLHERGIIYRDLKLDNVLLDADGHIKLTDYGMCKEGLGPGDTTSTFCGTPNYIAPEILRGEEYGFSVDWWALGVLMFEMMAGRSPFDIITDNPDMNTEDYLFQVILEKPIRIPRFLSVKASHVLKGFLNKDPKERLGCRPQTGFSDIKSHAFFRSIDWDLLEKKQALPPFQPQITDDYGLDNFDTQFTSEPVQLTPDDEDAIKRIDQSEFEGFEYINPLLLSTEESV

Chain of Mitogen-activated protein kinase 14 (Q16539 whole entry): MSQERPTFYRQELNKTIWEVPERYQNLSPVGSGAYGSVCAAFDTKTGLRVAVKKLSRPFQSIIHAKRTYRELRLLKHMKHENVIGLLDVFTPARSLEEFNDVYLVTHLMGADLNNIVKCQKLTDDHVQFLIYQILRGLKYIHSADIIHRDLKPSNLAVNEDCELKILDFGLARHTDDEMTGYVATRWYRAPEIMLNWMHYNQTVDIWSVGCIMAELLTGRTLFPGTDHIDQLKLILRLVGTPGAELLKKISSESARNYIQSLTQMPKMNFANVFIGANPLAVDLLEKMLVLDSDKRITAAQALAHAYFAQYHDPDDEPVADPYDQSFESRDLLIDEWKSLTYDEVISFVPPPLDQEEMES

Structure (SMILES)	inhibition [1] [%]	inhibition [2] [%]	inhibition [3] [%]	inhibition [4] [%]	solubility [5] [µg/mL]	inhibition [6] [%]	inhibition [8] [%]	inhibition [9] [%]	inhibition [10] [%]	inhibition [12] [%]	inhibition [13] [%]	inhibition [14] [%]	inhibition [15] [%]	inhibition [16] [%]	inhibition [18] [%]	inhibition [19] [%]	inhibition [20] [%]	inhibition [21] [%]	inhibition [22] [%]	other results
Cn1nc(N)c2cnc(-c3ccccc3)cc21	0	7	9	9	259 (≈ 1150 µM)	33	6	4	4	4	11	10	5	7	8	5	7	5	17	inhibition [7]: 2%; inhibition [11]: 1%; inhibition [17]: 1%
O=C1Nc2ccccc2/C1=C1/Nc2ccccc2C1=O [INDIRUBIN]					< 1															
Cc1[nH]c(=O)c2c(N)nn(C)c2c1-c1ccccc1					2 (≈ 7.86 µM)															
Cc1cc2c(c(N)nn2C)c(N2CCN(C)CC2)n1					1160 (≈ 4470 µM)															
Cc1[nH]c(=O)c2c(N)n(-c3ccccc3)nc2c1-c1ccccc1	78	71	14	10	7 (≈ 22.1 µM)	4	4	-8	8	2	73	42	-1	71	62	-3	9	6	16	inhibition [7]: -2%; inhibition [23]: 26%
Cc1cc2nn(-c3ccccc3)c(N)c2c(=O)[nH]1	26	9	7	4	69 (≈ 287 µM)	6	1	5	7	4	24	20	-4	26	22	-1	-4	5	9	inhibition [11]: -8%; inhibition [17]: -9%
Nc1c2c(=O)[nH]c(C3CCNCC3)cc2nn1-c1ccccc1					1430 (≈ 4610 µM)															
Nc1n[nH]c2cc(-c3ccccc3)[nH]c(=O)c12					24 (≈ 106 µM)															
